From ChEMBL document CHEMBL4190234, “Design, synthesis and anticancer activity of new monastrol analogues bearing 1,3,4-oxadiazole moiety” (Eur J Med Chem, 2017)

Columns and labels:
Assay type in all cases: functional
[1] = test system: RPMI-8226; assay: Growth inhibition of human RPMI8226 cells at 10 uM incubated for 48 hrs by sulforhodamine B assay relative to control; settings: RPMI-8226, 48 h, read-out: GI
Outline: (§1)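 Single-dose screen at 10 μM final: cells in RPMI 1640, 5% FBS, 2 mM L-glutamine, plated 5,000–40,000/well, preincubated 24 h at 37°C, 5% CO2; drug 48 h; adherent cells fixed with 10% TCA, suspension cells with 16% TCA; SRB stain, absorbance 515 nm; percentage growth versus untreated control, with time-zero plates.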

[2] = test system: NCI/ADR-RES; assay: Growth inhibition of human NCI/ADR-RES cells at 10 uM incubated for 48 hrs by sulforhodamine B assay relative to control; settings: read-out: GI; outline: as §1
[3] = test system: U-251; assay: Growth inhibition of human U251 cells at 10 uM incubated for 48 hrs by sulforhodamine B assay relative to control; settings: U-251, 48 h, read-out: GI
Outline: (§2)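 NCI single-dose screen: cells grown in RPMI 1640 with 5% FBS and 2 mM L-glutamine, plated at 5,000–40,000 cells/well and preincubated 24 h at 37 °C, 5% CO2. Compounds taken from DMSO stock and tested at final 10 µM for 48 h. Cells fixed with TCA, stained with 0.4% SRB, absorbance read at 515 nm. Percentage growth calculated against untreated controls; controls held DMSO at the same dilution.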

[4] = test system: HOP-62; assay: Growth inhibition of human HOP62 cells at 10 uM incubated for 48 hrs by sulforhodamine B assay relative to control; settings: HOP-62, 48 h, read-out: GI; outline: as §1
[5] = test system: K562; assay: Growth inhibition of human K562 cells at 10 uM incubated for 48 hrs by sulforhodamine B assay relative to control; settings: K562, 48 h, read-out: GI; outline: as §1
[6] = test system: ACHN; assay: Growth inhibition of human ACHN cells at 10 uM incubated for 48 hrs by sulforhodamine B assay relative to control; settings: read-out: GI; outline: as §1
[7] = test system: SW-620; assay: Growth inhibition of human SW620 cells at 10 uM incubated for 48 hrs by sulforhodamine B assay relative to control; settings: SW-620, 48 h, read-out: GI; outline: as §2
[8] = test system: SK-OV-3; assay: Growth inhibition of human SKOV3 cells at 10 uM incubated for 48 hrs by sulforhodamine B assay relative to control; settings: SK-OV-3, 48 h, read-out: GI; outline: as §2
[9] = test system: SR; assay: Growth inhibition of human SR cells at 10 uM incubated for 48 hrs by sulforhodamine B assay relative to control; settings: read-out: GI; outline: as §2
[10] = test system: UACC-62; assay: Growth inhibition of human UACC62 cells at 10 uM incubated for 48 hrs by sulforhodamine B assay relative to control; settings: UACC-62, 48 h, read-out: GI; outline: as §2
[11] = test system: OVCAR-3; assay: Growth inhibition of human OVCAR3 cells at 10 uM incubated for 48 hrs by sulforhodamine B assay relative to control; settings: OVCAR-3, 48 h, read-out: GI; outline: as §1
[12] = test system: CAKI-1; assay: Growth inhibition of human Caki1 cells at 10 uM incubated for 48 hrs by sulforhodamine B assay relative to control; settings: CAKI-1, 48 h, read-out: GI; outline: as §1
[13] = test system: T47D; assay: Growth inhibition of human T47D cells at 10 uM incubated for 48 hrs by sulforhodamine B assay relative to control; settings: read-out: GI; outline: as §2
[14] = test system: OVCAR-8; assay: Growth inhibition of human OVCAR8 cells at 10 uM incubated for 48 hrs by sulforhodamine B assay relative to control; settings: OVCAR-8, 48 h, read-out: GI; outline: as §1
[15] = test system: MDA-MB-231; assay: Growth inhibition of human MDA-MB-231 cells at 10 uM incubated for 48 hrs by sulforhodamine B assay relative to control; settings: MDA-MB-231, 48 h, read-out: GI; outline: as §1
[16] = test system: MDA-MB-468; assay: Growth inhibition of human MDA-MB-468 cells at 10 uM incubated for 48 hrs by sulforhodamine B assay relative to control; settings: MDA-MB-468, 48 h, read-out: GI; outline: as §1
[17] = test system: A549; assay: Growth inhibition of human A549/ATCC cells at 10 uM incubated for 48 hrs by sulforhodamine B assay relative to control; settings: A549, 48 h, read-out: GI; outline: as §1
[18] = test system: SK-MEL-2; assay: Growth inhibition of human SK-MEL-2 cells at 10 uM incubated for 48 hrs by sulforhodamine B assay relative to control; settings: SK-MEL-2, 48 h, read-out: GI; outline: as §2
[19] = test system: Malme-3M; assay: Growth inhibition of human MALME-3M cells at 10 uM incubated for 48 hrs by sulforhodamine B assay relative to control; settings: read-out: GI; outline: as §1
[20] = test system: EKVX; assay: Growth inhibition of human EKVX cells at 10 uM incubated for 48 hrs by sulforhodamine B assay relative to control; settings: read-out: GI; outline: as §1
[21] = test system: PC-3; assay: Growth inhibition of human PC3 cells at 10 uM incubated for 48 hrs by sulforhodamine B assay relative to control; settings: PC-3, 48 h, read-out: GI; outline: as §1
[22] = test system: SF-539; assay: Growth inhibition of human SF539 cells at 10 uM incubated for 48 hrs by sulforhodamine B assay relative to control; settings: SF-539, 48 h, read-out: GI; outline: as §2
[23] = test system: SN12C; assay: Growth inhibition of human SN12C cells at 10 uM incubated for 48 hrs by sulforhodamine B assay relative to control; settings: read-out: GI; outline: as §2
[24] = test system: BT-549; assay: Growth inhibition of human BT549 cells at 10 uM incubated for 48 hrs by sulforhodamine B assay relative to control; settings: BT-549, 48 h, read-out: GI; outline: as §1
[25] = test system: NCI-H226; assay: Growth inhibition of human NCI-H226 cells at 10 uM incubated for 48 hrs by sulforhodamine B assay relative to control; settings: NCI-H226, 48 h, read-out: GI; outline: as §1
[26] = test system: SK-MEL-28; assay: Growth inhibition of human SK-MEL-28 cells at 10 uM incubated for 48 hrs by sulforhodamine B assay relative to control; settings: SK-MEL-28, 48 h, read-out: GI; outline: as §2
[27] = test system: NCI-H23; assay: Growth inhibition of human NCI-H23 cells at 10 uM incubated for 48 hrs by sulforhodamine B assay relative to control; settings: NCI-H23, 48 h, read-out: GI; outline: as §1
[28] = test system: SNB-19; assay: Growth inhibition of human SNB19 cells at 10 uM incubated for 48 hrs by sulforhodamine B assay relative to control; settings: SNB-19, 48 h, read-out: GI; outline: as §2
[29] = test system: UACC-257; assay: Growth inhibition of human UACC257 cells at 10 uM incubated for 48 hrs by sulforhodamine B assay relative to control; settings: UACC-257, 48 h, read-out: GI; outline: as §2
[30] = test system: DU-145; assay: Growth inhibition of human DU145 cells at 10 uM incubated for 48 hrs by sulforhodamine B assay relative to control; settings: DU-145, 48 h, read-out: GI; outline: as §1

Compound | inhibition of growth at 10 µM [1] | inhibition of growth at 10 µM [2] | inhibition of growth at 10 µM [3] | inhibition of growth at 10 µM [4] | inhibition of growth at 10 µM [5] | inhibition of growth at 10 µM [6] | inhibition of growth at 10 µM [7] | inhibition of growth at 10 µM [8] | inhibition of growth at 10 µM [9] | inhibition of growth at 10 µM [10] | inhibition of growth at 10 µM [11] | inhibition of growth at 10 µM [12] | inhibition of growth at 10 µM [13] | inhibition of growth at 10 µM [14] | inhibition of growth at 10 µM [15] | inhibition of growth at 10 µM [16] | inhibition of growth at 10 µM [17] | inhibition of growth at 10 µM [18] | inhibition of growth at 10 µM [19] | inhibition of growth at 10 µM [20] | further results
CC(=O)C1=C(C)NC(SCc2nnc(-c3ccc(Cl)cc3)o2)=NC1c1ccc(Cl)cc1 (stereo not given) | 32.9% | < 10% | 14.8% | 11.6% | 11.1% | 13.5% | < 10% | < 10% | 37.8% | 27.7% | < 10% | 21.1% | 39.5% | 14.5% | 27% | 10.8% | 21.4% | < 10% | 11.6% | < 10% | inhibition of growth at 10 µM [21]: 31.1%; inhibition of growth at 10 µM [22]: < 10%; inhibition of growth at 10 µM [23]: 13%; inhibition of growth at 10 µM [24]: 15.1%; inhibition of growth at 10 µM [25]: 11.4%; inhibition of growth at 10 µM [26]: < 10%; inhibition of growth at 10 µM [27]: < 10%; inhibition of growth at 10 µM [28]: 16.6%; inhibition of growth at 10 µM [29]: < 10%; inhibition of growth at 10 µM [30]: < 10%
CC(=O)C1=C(C)NC(SCc2nnc(-c3ccc(Cl)cc3)o2)=NC1c1ccc(F)cc1 (stereo not given) | 13.8% | < 10% | < 10% | < 10% | < 10% | < 10% | < 10% | < 10% | 19.1% | 22.6% | < 10% | 16.9% | 24.1% | < 10% | 17% | 11.3% | < 10% | < 10% | < 10% | < 10% | inhibition of growth at 10 µM [21]: 18.5%; inhibition of growth at 10 µM [22]: < 10%; inhibition of growth at 10 µM [23]: < 10%; inhibition of growth at 10 µM [24]: < 10%; inhibition of growth at 10 µM [25]: 11.6%; inhibition of growth at 10 µM [26]: < 10%; inhibition of growth at 10 µM [27]: < 10%; inhibition of growth at 10 µM [28]: < 10%; inhibition of growth at 10 µM [29]: < 10%; inhibition of growth at 10 µM [30]: < 10%
CCOC(=O)C1=C(C)NC(SCc2nnc(-c3ccc(Cl)cc3)o2)=NC1c1ccc(F)cc1 (stereo not given) | 25.8% | < 10% | 10.1% | < 10% | 14.4% | < 10% | < 10% | < 10% | 16.7% | 10.7% | < 10% | 17.5% | 27.1% | 11.7% | < 10% | 17.1% | 11.7% | < 10% | < 10% | < 10% | inhibition of growth at 10 µM [21]: 23.4%; inhibition of growth at 10 µM [22]: < 10%; inhibition of growth at 10 µM [23]: < 10%; inhibition of growth at 10 µM [24]: < 10%; inhibition of growth at 10 µM [25]: 10.6%; inhibition of growth at 10 µM [26]: < 10%; inhibition of growth at 10 µM [27]: < 10%; inhibition of growth at 10 µM [28]: 11.6%; inhibition of growth at 10 µM [29]: < 10%; inhibition of growth at 10 µM [30]: < 10%
CCOC(=O)C1=C(C)NC(SCc2nnc(-c3ccc(Cl)cc3)o2)=NC1c1ccc(OC)cc1 (stereo not given) | 18.3% | < 10% | 10.1% | < 10% | < 10% | < 10% | < 10% | < 10% | 18.1% | 15.3% | < 10% | 17.8% | 15.2% | < 10% | 10.2% | < 10% | 11.5% | < 10% | < 10% | < 10% | inhibition of growth at 10 µM [21]: 17.9%; inhibition of growth at 10 µM [22]: < 10%; inhibition of growth at 10 µM [23]: < 10%; inhibition of growth at 10 µM [24]: 16.9%; inhibition of growth at 10 µM [25]: 11.8%; inhibition of growth at 10 µM [26]: < 10%; inhibition of growth at 10 µM [27]: < 10%; inhibition of growth at 10 µM [28]: 12.5%; inhibition of growth at 10 µM [29]: < 10%; inhibition of growth at 10 µM [30]: < 10%
